Laboratory results reported in paper PMC5814546 (Clinical Pharmacokinetics, 2017).

How the values were obtained:
Format in all cases: in vivo, human
[1] = Phase I single ascending dose study of ALZ-801 loose-filled capsule; details: plasma, ALZ-801 capsule 172 and 300 mg doses
Method in brief: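 Single fasted oral loose-filled capsules; 172 mg in 36 healthy subjects over 50 y (parallel, randomized 1:1:1), 300 mg in 15 subjects over 50 y. Plasma sampled over 48 h into K3 EDTA on ice, spun 2000g 10 min 4 °C, stored at or below −20 °C. LC-MS assay; non-compartmental analysis; Tmax as median (range).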

[2] = Phase I multiple ascending dose study of ALZ-801 capsule and tablet; details: plasma; for AUC24: mean ± SD
[3] = Urine drug recovery, renal clearance and estimate of oral bioavailability; details: for Mean Ae / CLr: Cohort D, 24-h urine; for CLr: mean ± SD
Method in brief: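 Cohort D: 265 mg immediate-release tablet in the fed state (meal 30 min pre-dose), once on day 1, twice daily days 2–6, once on day 7. Urine was collected over 24 h on days 1 and 7 and assayed by LC-MS (LLOQ 30 ng/mL ALZ-801, 100 ng/mL tramiprosate). Renal clearance was calculated as Ae divided by plasma AUC24.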

O=C(O)CCS(=O)(=O)O [NRM5074]
median T max [1]: approximately 5 h | AUC24 ([2]; Day 1, fed, ALZ-801 tablet 265 mg (Cohort D)): 1810 ± 348 ng·h/mL | AUC24 ([2]; Day 7, fed, ALZ-801 tablet 265 mg twice daily (Cohort D)): 5470 ± 1030 ng·h/mL | median T max ([2]; days 7 and 14, all dosing regimens): 5 h | T max range ([2]; single oral dose of ALZ-801, day 1): 2 to 16 h | Mean Ae ([3]; Day 1, ALZ-801 tablet 265 mg): 70.8 mg | CLr ([3]; Day 1, ALZ-801 tablet 265 mg): 652 ± 161 mL/min | Mean Ae ([3]; Day 7, ALZ-801 tablet 265 mg): 188.7 mg | CLr ([3]; Day 7, ALZ-801 tablet 265 mg): 575 ± 218 mL/min | mean CLr (range) ([3]; across dosing cohorts and days, Study 2): 500 to 1570 mL/min
